Results from ChEMBL document CHEMBL1155070, “New endomorphin analogues containing alicyclic beta-amino acids: influence on bioactive conformation and pharmacological profile” (J Med Chem, 2008).

Columns and labels:
[1] = target: Delta-type opioid receptor (Rattus norvegicus, UniProt P33533); experiment: Displacement of [3H]Ile5,6deltorphin-2 from delta opioid receptor in Wistar rat brain
In short: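 Competition binding on crude male Wistar rat forebrain membranes (0.2-0.5 mg protein/tube) in 50 mM Tris-HCl pH 7.4. Filtration, scintillation counting. Ki from nonlinear fit plus Cheng-Prusoff. Mean ± SEM, ≥3 independent runs in duplicate.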

[2] = (§1) Half life in rat brain membrane homogenate; type: ADME
Rattus norvegicus = species: Rattus norvegicus; experiment: as §1; type: ADME

Sequence of Delta-type opioid receptor (P33533 whole entry): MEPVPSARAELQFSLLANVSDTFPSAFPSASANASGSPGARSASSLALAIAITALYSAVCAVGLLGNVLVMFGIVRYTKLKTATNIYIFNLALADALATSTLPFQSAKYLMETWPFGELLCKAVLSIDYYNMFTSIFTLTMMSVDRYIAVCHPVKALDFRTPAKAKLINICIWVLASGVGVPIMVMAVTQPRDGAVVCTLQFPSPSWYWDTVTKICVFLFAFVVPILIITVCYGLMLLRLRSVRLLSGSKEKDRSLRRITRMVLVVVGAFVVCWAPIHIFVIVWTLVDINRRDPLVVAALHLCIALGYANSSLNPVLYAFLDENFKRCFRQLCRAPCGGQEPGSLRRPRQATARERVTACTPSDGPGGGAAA

Row | Compound | Ki [1] [µM] | half-life [2] [h] | t1/2 (Rattus norvegicus) [h]
1 | NC(=O)[C@H](Cc1ccccc1)NC(=O)[C@H](Cc1ccccc1)NC(=O)[C@@H]1CCC[C@@H]1NC(=O)[C@@H](N)Cc1ccc(O)cc1 | > 10 |  | 
2 | NC(=O)[C@H](Cc1ccccc1)NC(=O)[C@H](Cc1ccccc1)NC(=O)[C@H]1CCC[C@H]1NC(=O)[C@@H](N)Cc1ccc(O)cc1 | 4.8 | > 12 | 
3 | NC(=O)[C@H](Cc1ccccc1)NC(=O)[C@H](Cc1ccccc1)NC(=O)[C@H]1CCCC[C@H]1NC(=O)[C@@H](N)Cc1ccc(O)cc1 | 0.812 | > 12 | 
4 | NC(=O)[C@H](Cc1ccccc1)NC(=O)[C@H](Cc1ccccc1)NC(=O)[C@@H]1CCCC[C@@H]1NC(=O)[C@@H](N)Cc1ccc(O)cc1 | > 10 |  | 
5 | NC(=O)[C@H](Cc1ccccc1)NC(=O)[C@H](Cc1c[nH]c2ccccc12)NC(=O)[C@H]1CCC[C@@H]1NC(=O)[C@@H](N)Cc1ccc(O)cc1 | 3.08 |  | 
6 | NC(=O)[C@H](Cc1ccccc1)NC(=O)[C@H](Cc1ccccc1)NC(=O)[C@@H]1CCCC[C@H]1NC(=O)[C@@H](N)Cc1ccc(O)cc1 | 0.439 |  | 
7 | NC(=O)[C@H](Cc1ccccc1)NC(=O)[C@H](Cc1c[nH]c2ccccc12)NC(=O)[C@@H]1CCCC[C@H]1NC(=O)[C@@H](N)Cc1ccc(O)cc1 | > 10 |  | 
8 | NC(=O)[C@H](Cc1ccccc1)NC(=O)[C@H](Cc1c[nH]c2ccccc12)NC(=O)[C@H]1CCCC[C@H]1NC(=O)[C@@H](N)Cc1ccc(O)cc1 | 2.76 | > 12 | 
9 | NC(=O)[C@H](Cc1ccccc1)NC(=O)[C@H](Cc1ccccc1)NC(=O)[C@H]1CCCC[C@@H]1NC(=O)[C@@H](N)Cc1ccc(O)cc1 | > 10 |  | 
10 | NC(=O)[C@H](Cc1ccccc1)NC(=O)[C@H](Cc1ccccc1)NC(=O)[C@H]1CCC[C@@H]1NC(=O)[C@@H](N)Cc1ccc(O)cc1 | 4.23 |  | 
11 | NC(=O)[C@H](Cc1ccccc1)NC(=O)[C@H](Cc1c[nH]c2ccccc12)NC(=O)[C@H]1CCCC[C@@H]1NC(=O)[C@@H](N)Cc1ccc(O)cc1 | 9.62 |  | 
12 | NC(=O)[C@H](Cc1ccccc1)NC(=O)[C@H](Cc1c[nH]c2ccccc12)NC(=O)[C@@H]1CCCC[C@@H]1NC(=O)[C@@H](N)Cc1ccc(O)cc1 | > 10 |  | 
13 | NC(=O)[C@H](Cc1ccccc1)NC(=O)[C@H](Cc1c[nH]c2ccccc12)NC(=O)[C@@H]1CCC[C@@H]1NC(=O)[C@@H](N)Cc1ccc(O)cc1 | > 10 |  | 
14 | NC(=O)[C@H](Cc1ccccc1)NC(=O)[C@H](Cc1ccccc1)NC(=O)[C@@H]1CCC[C@H]1NC(=O)[C@@H](N)Cc1ccc(O)cc1 | 1.41 |  | 
15 | NC(=O)[C@H](Cc1ccccc1)NC(=O)[C@H](Cc1c[nH]c2ccccc12)NC(=O)[C@H]1CCC[C@H]1NC(=O)[C@@H](N)Cc1ccc(O)cc1 | 1.34 | > 12 | 
16 | NC(=O)[C@H](Cc1ccccc1)NC(=O)[C@H](Cc1c[nH]c2ccccc12)NC(=O)[C@@H]1CCC[C@H]1NC(=O)[C@@H](N)Cc1ccc(O)cc1 | 0.67 |  | 
17 | NC(=O)[C@H](Cc1ccccc1)NC(=O)[C@H](Cc1ccccc1)NC(=O)[C@@H]1CCCN1C(=O)[C@@H](N)Cc1ccc(O)cc1 [ENDOMORPHIN 2] |  |  | 3.8
18 | NC(=O)[C@H](Cc1ccccc1)NC(=O)[C@H](Cc1c[nH]c2ccccc12)NC(=O)[C@@H]1CCCN1C(=O)[C@@H](N)Cc1ccc(O)cc1 [ENDOMORPHIN-1] |  |  | 4.9
